# H69AR growth 86K – proliferation blockers of H69AR lung cancer cells, primary screen, cell-based, human, 86K library | H69AR lung tumor viability, ATP luminescence, 72 h; hits give low values | viability, % at 10 µM | 6% of 85,000 active | AID 598, 2007;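 active means viability at or below 40%; inactive means viability above 40%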;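 further: multidrug resistant small cell line overexpressing MRP-1 efflux transporter; 100% = mean luminescence of untreated control wells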
# HCT116 PTEN-null – growth suppression of PTEN-null HCT116, primary screen, cell-based, CellTiter-Glo; HCT116 PTEN-null viability, 60 h; hits give low values; viability, % at 10 µM; 1.2% of 140,000 active; AID 827, 2007;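 active means viability at or below a set limit, 4 SD under the median of all tested compounds, cut at about 3.7% in these data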;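 further: PTEN knockout HCT116 line with beta catenin targeted HCT116 as companion control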
# HUVEC inhibit – inhibitors of HUVEC proliferation, primary screen, cell-based, 384-well; CellTiter-Glo luminescence, 72 h; hits give low values; viability, % at 10 µM (by protocol); 1.1% of 86,000 active; AID 648, 2007;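 active means viability at or below 30%; inactive means viability above 30%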;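 further: 100% = median luminescence of DMSO-only cell control wells on each plate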
# HCT116 bCat-KO – primary screen for growth suppressors in beta-catenin knockout HCT116 cells (colon tumor, human); 1.5% of 140,000 active; HCT116 beta-catenin knockout viability, CellTiter-Glo, 60 h; hits give low values; viability, % at 10 µM;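 active means viability at or under a set limit, the compound median less 4 SD, cut at about 6% in these data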;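 further: 0% = Hyamine 1622 control at 20 µM and 100% = untreated cell control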
# Lung fibro prol – antiproliferative effect on LL 47 fibroblasts – human, LL 47 cells, CellTiter-Glo luminescence, primary screen; viability, % at 10 µM; LL 47 human lung fibroblast viability, ATP luminescence; hits give low values; 1.1% of 85,000 active;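 active means viability at or below 50% in the single dose screen; inactive means viability above 50%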;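 further: compound exposure lasted 72 h before the ATP readout; 100% = median luminescence of untreated cell-only wells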
#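 Assay system: human lung fibroblast line LL 47, low passage. Input: 1,150 fibroblasts seeded per well. Times: overnight cell rest, 72 h compound treatment at 37 °C. Evaluation: % viability of median cell-only signal. Technique: luminescent ATP detection, CellTiter-Glo. Control set: cell-only wells, no compound.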
# * = called active by the depositor; / = no result given. The entries come from a sample that favours hits as a whole.
SMILES,H69AR growth 86K,HCT116 PTEN-null,HUVEC inhibit,HCT116 bCat-KO,Lung fibro prol
Clc1cccc(-c2ccc(/C=N/n3cnnc3)o2)c1Cl,106,78,9.8*,76,90
CCOC(=O)C(C)(C)N(Cc1cccc(C)c1)S(=O)(=O)c1ccc(Cl)c([N+](=O)[O-])c1,/,3.3*,/,1.7*,/
Cn1cccc1Cc1nnc(SCC(=O)Nc2ccccc2F)n1CCc1ccccc1,96,65,84,73,92
Cc1cccc2sc(NNC(=O)c3ccc(S(=O)(=O)N4CC(C)CC(C)C4)cc3)nc12 (stereo not drawn),/,1.9*,/,2.2*,/
COc1cc2c(cc1NC(=O)CSc1nnnn1-c1ccccc1)oc1ccccc12,19*,51,57,35,76
Cc1sc2nc(CN3CCOCC3)nc(NCCc3ccccc3)c2c1C,30*,88,88,79,97
Fc1cccc2sc(Nc3nnc(-c4ccccc4)o3)nc12,57,17,6.8*,24,56
COc1ccc(-c2cc3nc4c(c(N5CCC6(CC5)OCCO6)n3n2)CCCC4)cc1,53,/,85,/,81
COc1cc(OC)cc(C(=O)Nc2ccc(-c3nc4ccccc4o3)cc2)c1,30*,69,35,77,108
Cc1ccc(N(NC(=O)C(O)(c2ccccc2)c2ccccc2)C(=O)CCl)cc1,/,3.4*,/,3.3*,/
CCCCn1c(=N)n(CC(O)COc2cccc(C)c2)c2ccccc21 (stereo not drawn),1.6*,1.5*,87,1.7*,70
O=C(O)c1cccc(NC(=O)c2cccc(S(=O)(=O)N3CCCCC3)c2)c1,106,115,99,102,108
S=C(c1ccc(-c2ccccc2Cl)o1)N1CCCCC1,/,107,/,98,/
c1ccc(-c2nc(NCc3ccco3)c3ccccc3n2)nc1,16*,8,48,8,55
N#Cc1cc2c(nc1SCC(=O)Nc1sc3c(c1C#N)CCC3)CCCC2,7.2*,93,63,97,84
O=C(CNC(=O)c1ccccc1)OCc1cccc([N+](=O)[O-])c1,/,97,/,92,/
Cc1cccc(CN2CCN(C(c3ccccc3)c3ccc(Cl)cc3)CC2)c1 (stereo not drawn),89,78,80,87,96
CCCOc1ccc(C(C)=O)cc1CC(C(=O)OCC)C(=O)OCC,84,71,108,78,97
CCOC(=O)N1CCC(N2CCN(S(=O)(=O)CC)CC2)CC1,/,99,/,106,/
S=C1NC2=C(CCC/C2=C\c2ccccc2)C(c2ccccc2)N1 (stereo not drawn),/,95,/,91,/
CCN1CCN(c2ncc(C(=O)Nc3cc(Cl)c(OC)cc3OC)c3ccccc23)CC1,23*,76,18*,76,85
c1ccc(-c2oc3ncnc(NCCN4CCOCC4)c3c2-c2ccccc2)cc1,36*,65,59,76,84
CCOC(=O)N1CCC(NC(=O)c2ccc3c(c2)N(Cc2ccccc2)CCS3)CC1,45,68,84,55,88
Cc1ccc(NCC(=O)N/N=C/c2cc3ccccc3nc2Cl)cc1,/,20,/,14,/
Cc1ccc(C(=O)CSc2nc(-c3ccccc3)ccc2C#N)cc1,/,76,/,80,/
SMILES,H69AR growth 86K,HCT116 PTEN-null,HUVEC inhibit,HCT116 bCat-KO,Lung fibro prol
CCOc1ccc(CCNC(=O)C2CCN(c3nn4c(=O)cc(C)nc4s3)CC2)cc1,82,91,103,92,105
O=C(Nc1ccc(O)c(-c2nc3ccccc3s2)c1)c1cccs1,/,100,/,91,/
CCOC(=O)N1CC=C2C(C#N)=C(N)C(C#N)(C#N)[C@H](c3ccc(OCC)c(OCC)c3)[C@H]2C1,26*,97,60,94,79
Cc1ccc(NC2=C(Cl)C(=O)OC2OC(=O)c2ccco2)c(C)c1 (stereo not drawn),51,57,81,53,94
CCN(Cc1ccccc1)S(=O)(=O)c1ccc(C(=O)Nc2nnc(C3CC3)o2)cc1,32*,14,69,18,70
C=CCNC(=O)/C(C#N)=C\c1cc(Cl)c(O)c(OCC)c1,/,97,/,104,/
COc1ccc(/C=N/NC(=O)CSc2n[nH]c(=O)[nH]c2=O)cc1,/,104,/,96,/
CC(=O)c1c(C)oc2ccc(N(C(C)=O)S(=O)(=O)c3ccc(Cl)c([N+](=O)[O-])c3)cc12,/,43,/,32,/
CCc1ccc(-c2nc(CN3CCC(C(=O)N4CCN(c5ccccn5)CC4)CC3)c(C)o2)cc1,39*,1.1*,31,1.9*,96
CCOC(=O)CN1C(c2ccc(O)cc2)Nc2ccc(Br)cc2C1c1ccccc1 (stereo not drawn),/,77,/,73,/
CCC(C)n1c(SCC(=O)Nc2ccccc2C(F)(F)F)nc2ccsc2c1=O (stereo not drawn),91,71,95,75,88
N#Cc1ccc(-c2ccc(F)cc2)nc1Oc1ccc(Cl)c(Cl)c1,/,1.7*,/,2.0*,/
COc1ccc(S(=O)(=O)N2CCN(CC(=O)Nc3ccc(C)c(F)c3)CC2)cc1,4.9*,76,99,69,105
Cc1ccc(C(CC(=O)c2ccco2)SCCO)cc1 (stereo not drawn),/,5,/,5.5*,/
CCN(CC)S(=O)(=O)c1cc(C(=O)Nc2cccnc2)ccc1Cl,/,90,/,85,/
Cc1nnc2sc(-c3ccc(NC(=O)c4ccc(-c5ccc(Br)cc5)o4)cc3)nn12,21*,/,72,/,67
COC(=O)c1ccc(Cl)c(NS(=O)(=O)c2ccc3c(c2)OCCO3)c1,20*,34,61,39,82
Cc1onc(-c2ccccc2)c1C(=O)Nc1c(C)n(C)n(-c2ccccc2)c1=O,92,92,99,88,102
O=C(Nc1ccc(F)cc1)c1sc(Cl)nc1-c1ccccc1,/,95,/,103,/
Cc1cccc(C)c1OCC(O)CN1CCC(CN2C(=O)c3cccc4cccc(c34)C2=O)CC1 (stereo not drawn),/,1.2*,/,1.1*,/
CC1(C)SC(=S)N(/N=C/c2ccccc2)C1N(O)C(=O)Nc1ccc([N+](=O)[O-])cc1 (stereo not drawn),37*,49,86,61,86
O=C(CCC(=O)OCc1ccc(Cl)cc1)Nc1cccc([N+](=O)[O-])c1,/,92,/,95,/
COc1cccc(NC(=O)CCC(=O)Nc2cccc(OC)c2)c1,/,90,/,94,/
Cc1ccc(-n2ncc3c2ncn2c(-c4ccncc4)nnc32)cc1,65,/,97,/,100
COC(=O)c1cccc(NC(=O)Nc2ccc(Cl)c(Cl)c2)c1,/,6,/,6,/
Cc1onc(-c2ccccc2)c1C(=O)N/N=C/C(Br)=C/c1ccccc1,/,2.9*,/,3.6*,/
Fc1ccc(Br)cc1C1C=C(c2ccc(Br)s2)Nc2ncnn21 (stereo not drawn),29*,88,52,90,56

# Source: PubChem BioAssay (SRMLSC)
